In ChEMBL document CHEMBL1153756, “Synthesis and pharmacological evaluation of N-phenyl-acetamide sulfonamides designed as novel non-hepatotoxic analgesic candidates” (Eur J Med Chem, 2009):
Activity calls are given as the source filed them. The calls are words filed in the database; no cut-off is given here.

Legend:
[1] = tested on: Mus musculus; assay: Antihyperalgesic activity in Swiss mouse assessed as inhibition of formalin-induced nociception at 100 umol/kg, po administered 40 mins before formalin challenge measured after 15 to 30 mins; format: functional, organism-based
Summary of the method: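 Swiss mice given 100 µmol/kg p.o. (vehicle arabic gum) 40 min before 20 µL of 2% formalin in 0.9% saline s.c. into the right hind paw. Licking/biting time recorded 0–5 min (neurogenic phase) and 15–30 min (inflammatory phase). n = 6. Mean ± S.E.M. ANOVA with Dunnett test vs control.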

[2] = tested on: Mus musculus; assay: Analgesic activity in Swiss mouse assessed as inhibition of acetic acid-induced abdominal writhings at 100 umol/kg, po administered 60 mins before acetic acid challenge relative to control; design: scale not given: the % may be the effect or the level left
[3] = tested on: Mus musculus; assay: Hypothermic activity in Swiss mouse assessed as decrease in rectal body temperature at 100 umol/kg, po after 1 hr at room temperature; format: organism-based; conditions: in vivo
Summary of the method: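 Swiss mice with normal rectal temperature (37.0–38.0 °C) were acclimatized 1 h at 25 °C room temperature, and baseline rectal temperature was taken. Animals were then dosed orally at 100 µmol/kg, and rectal temperature was re-measured 1 h later; change from baseline reported, n = 8, mean ± S.E.M., Dunnett versus control.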

[4] = tested on: Mus musculus; assay: Analgesic activity in Swiss mouse at 100 umol/kg, po after 120 mins by hot plate test; format: functional
Summary of the method: (§1)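 Swiss mice (20–30 g) given 100 µmol/kg orally and placed on a hot plate at 55 ± 1 °C. Latency to fore- or hind-paw licking or jumping recorded 30, 60, 90 and 120 min after dosing. Baseline is the mean reaction time at 30 and 60 min before dosing. n = 6–8. ANOVA with Dunnett test vs control.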

[5] = tested on: Mus musculus; assay: Analgesic activity in Swiss mouse at 100 umol/kg, po after 30 mins by hot plate test; format: functional; summary of the method: as §1
[6] = tested on: Mus musculus; assay: Analgesic activity in Swiss mouse at 100 umol/kg, po after 60 mins by hot plate test; format: functional; summary of the method: as §1
[7] = tested on: Mus musculus; assay: Analgesic activity in Swiss mouse at 100 umol/kg, po after 90 mins by hot plate test; format: functional; summary of the method: as §1
[8] = tested on: Mus musculus; assay: Antihyperalgesic activity in Swiss mouse assessed as inhibition of formalin-induced nociception at 100 umol/kg, po administered 40 mins before formalin challenge measured after 0 to 5 mins; format: functional, organism-based
[9] = tested on: Mus musculus; assay: Analgesic activity in Swiss mouse at 15 umol/kg, ip after 30 mins by hot plate test; format: functional
Summary of the method: (§2)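 Hot-plate reference arm in Swiss mice: morphine 15 µmol/kg i.p. Animals placed on a plate at 55 ± 1 °C. Paw-licking or jumping latency read 30, 60, 90 and 120 min after treatment. Baseline is the mean of readings at 30 and 60 min before treatment. n = 8.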

[10] = tested on: Mus musculus; assay: Analgesic activity in Swiss mouse at 15 umol/kg, ip after 60 mins by hot plate test; format: functional; summary of the method: as §2
[11] = tested on: Mus musculus; assay: Analgesic activity in Swiss mouse at 15 umol/kg, ip after 90 mins by hot plate test; format: functional; summary of the method: as §2
[12] = tested on: Mus musculus; assay: Analgesic activity in Swiss mouse at 15 umol/kg, ip after 120 mins by hot plate test; format: functional; summary of the method: as §2
[13] = tested on: Mus musculus; assay: Hepatotoxicity in Swiss mouse assessed as changes in morphology of liver parenchyma at 100 umol/kg, po for five days after 24 hrs of last dose; format: toxicity, organism-based; conditions: in vivo
Summary of the method: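 Swiss mice given 100 µmol/kg p.o. daily for 5 days; controls received vehicle. After blood collection 24 h post last dose, animals were killed with CO₂; ten liver samples per animal (two each from left, right, left middle, right middle and caudate lobes) fixed in 10% neutral buffered formalin, H&E stained, examined at 100× and 400× for necrosis or degeneration.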

[14] = tested on: Mus musculus; assay: Analgesic activity in po dosed Swiss mouse assessed as inhibition of acetic acid-induced abdominal writhings administered 60 mins before acetic acid challenge measured for 25 mins; format: functional; conditions: Abdomen
Summary of the method: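 Swiss mice (20–30 g). Oral dosing before i.p. 0.6% (v/v) acetic acid, 0.1 mL/10 g. Writhes (abdominal contraction, pelvic rotation, hind-limb extension) counted for 20 min starting 5 min after injection. Result expressed as % inhibition vs vehicle controls. Screening at 100 µmol/kg p.o.; dose-response at 100, 30, 10 and 3 µmol/kg with ID50 by linear regression. n = 8.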

[15] = tested on: Mus musculus; assay: Hepatotoxicity in Swiss mouse assessed as increase in serum gamma-glutamyl transferase at 100 umol/kg, po for five days after 24 hrs of last dose; format: toxicity, organism-based; conditions: in vivo
Summary of the method: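 Swiss mice received 100 µmol/kg p.o. daily for five days (n = 6; vehicle n = 5). 24 h after the last dose, blood was drawn under ethyl ether anaesthesia, and serum was separated at 3000 × g for 15 min and kept at 4 °C. gGT was assayed by a kinetic kit method, in U/L. ANOVA with Dunnett test.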

Compound	Activity [1]	Activity [2] [%]	Activity [3] [°C]	Activity [4] [%]	Activity [5] [%]	Activity [6] [%]	Activity [7] [%]	Activity [8]	Activity [9] [%]	Activity [10] [%]	Activity [11] [%]	Activity [12] [%]	Activity [13]	Activity [14]	Activity [15]
CCN(CC)S(=O)(=O)c1ccc(NC(C)=O)cc1	Active	45.8	-1.8	0	2.4	0	0								
CCNS(=O)(=O)c1ccc(NC(C)=O)cc1	inactive	48.6	0.2	24.2	23	6	32.8	inactive							
CC(=O)Nc1ccc(S(=O)(=O)N2CCNCC2)cc1	inactive	61.1	0.2	0	23.5	7.2	37.1								
CN1CC[C@]23c4c5ccc(O)c4O[C@H]2[C@@H](O)C=C[C@H]3[C@H]1C5 [MORPHINE]									78.9	74.7	57.8	32.1			
CC(=O)Nc1ccc(S(=O)(=O)N2CCSCC2)cc1	inactive	44	-0.7	65.1	25	28.6	48.3	inactive							
CC(=O)Nc1ccc(O)cc1 [ACETAMINOPHEN]	inactive	34	-1.1	54.6	51.8	60.6	54.6						Toxic		
CC(=O)Nc1ccc(S(=O)(=O)N2CCCCC2)cc1	Active	29.6	-0.8	30.7	26.5	14.3	18.2								
CC(=O)Nc1ccc(S(=O)(=O)N2CCN(C)CC2)cc1	inactive	75	-1.8	21.3	57.5	47.9	19.6	inactive					Non-toxic	Dose-dependent effect	Non-toxic
CC(=O)Nc1ccc(S(=O)(=O)N2CCOCC2)cc1	inactive	43.2	-1.4	8	22	23.3	20.7								
